Assay outcomes as filed in PubChem.
PostGolgi yeast = growth inhibition of a yeast mutant, post-Golgi transport screen; 98,000 compounds, 0.9% hits; inhibition, % at 10 µM; AID 739; post-Golgi transport phenotypic cell assay;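 also: yeast cells grown in 1536-well plates; yeast grown about 18 h at 30C before absorbance read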
Candida biofilm = kills Candida albicans biofilms; inhibition, % at 6 µM; AID 834; 85,000 compounds, 0.14% hits; C. albicans biofilm + clotrimazole, Alamar Blue;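 active = inhibition above 20%; inactive = inhibition below 20%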;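 also: preformed 24 hr biofilms exposed to compound for 48 hr; 0% = biofilm without compound and 100% = blank killed by clotrimazole plus chlorhexidine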
Ecoli WT expand = E. coli BW25113 growth inhibition, expanded screen; OD600 absorbance; growth inhibition, % at 100 µM; 98,000 compounds, 0.15% hits; AID 710;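 active = growth inhibition above about 50% at one test dose, limit read from the data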;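 also: growth measured after 20 h incubation at 37 °C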
PostGolgi ctrl = inhibits growth of the yeast control strain; efflux-deficient yeast background strain, growth absorbance A615, 16 h; inhibition, % at 10 µM; 98,000 compounds, 5% hits
PTK2B oligo ant = blocks oligomerization of human Pyk2 in cells; Q14289; Q293 cells, Pyk2 FERM NanoBiT luminescence; active compounds read low; z-score (the deposit names both 25 µM and 10 µM); 99,000 compounds, 0.83% hits; AID 1347419;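 active = Z-score of -3 or lower, scaled per plate to the spread of control and sample wells; inactive = z-score above -3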;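 also: negative z-score means lost luminescence so less FERM oligomerization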
Target sequence (Q14289 whole entry, looked up): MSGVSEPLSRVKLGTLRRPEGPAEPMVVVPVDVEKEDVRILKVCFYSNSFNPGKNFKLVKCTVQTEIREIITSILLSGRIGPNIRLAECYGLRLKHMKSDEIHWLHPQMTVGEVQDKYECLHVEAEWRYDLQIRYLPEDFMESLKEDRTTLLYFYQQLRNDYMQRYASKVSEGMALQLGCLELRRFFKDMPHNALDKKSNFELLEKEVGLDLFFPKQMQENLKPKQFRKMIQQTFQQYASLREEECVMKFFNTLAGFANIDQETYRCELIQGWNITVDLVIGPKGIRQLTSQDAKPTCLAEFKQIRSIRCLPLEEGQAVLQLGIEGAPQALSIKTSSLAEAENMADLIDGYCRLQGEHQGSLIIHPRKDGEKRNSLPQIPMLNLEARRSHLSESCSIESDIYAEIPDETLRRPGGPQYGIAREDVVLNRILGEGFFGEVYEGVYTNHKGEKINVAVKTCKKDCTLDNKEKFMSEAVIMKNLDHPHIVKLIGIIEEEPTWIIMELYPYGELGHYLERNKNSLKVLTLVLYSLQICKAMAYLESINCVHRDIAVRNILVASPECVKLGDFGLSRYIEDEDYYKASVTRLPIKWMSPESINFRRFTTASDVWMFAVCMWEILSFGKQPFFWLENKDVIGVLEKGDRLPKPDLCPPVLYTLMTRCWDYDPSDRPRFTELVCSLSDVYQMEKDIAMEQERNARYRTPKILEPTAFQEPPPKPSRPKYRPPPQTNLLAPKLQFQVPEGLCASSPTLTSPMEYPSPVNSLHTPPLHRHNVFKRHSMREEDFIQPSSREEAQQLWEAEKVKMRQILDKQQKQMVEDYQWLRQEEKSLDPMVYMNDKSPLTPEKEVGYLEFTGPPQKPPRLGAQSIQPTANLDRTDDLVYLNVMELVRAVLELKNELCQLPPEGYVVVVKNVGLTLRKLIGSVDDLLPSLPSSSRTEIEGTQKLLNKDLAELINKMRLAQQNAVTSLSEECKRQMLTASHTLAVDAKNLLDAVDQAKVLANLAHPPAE
Ecoli tolC = blocks growth of E. coli BW25113 tolC mutant; OD615; growth inhibition, % at 10 µM (by protocol); 65,000 compounds, 2.2% hits; AID 573;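 active = growth inhibition at or above a cutoff equal to the mean over every tested compound plus 3 SD, cut at about 60% in these data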;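 also: growth measured after 20 h incubation at 37 °C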
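Test system: tolC-deleted E. coli BW25113; medium: LB with kanamycin 50 µg/mL; compound: single-point testing at 10 µM; incubation: 20 h compound exposure of bacteria at 37 °C; signal: OD at 615 nm; evaluation: growth inhibition in percent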
An asterisk follows results filed as active. Most compounds without a hit are left out; they make up all but 6.5% or so of the library. Rule as the data show it, unless noted: active = inhibition above about 30%; inactive = the rest.

What do the screens show for `Cn1cnnc1SCc1ccc(C(=O)n2ncc(C#N)c2N)cc1`?
PostGolgi yeast: -4.5; Candida biofilm: 7.4; Ecoli WT expand: -1.0; PostGolgi ctrl: 3.6; PTK2B oligo ant: 2.67; Ecoli tolC: -13.2

Results for COCCCN1C(=O)c2[nH]nc(-c3cc(C)cc(C)c3O)c2C1c1ccc(O)c(OC)c1 (stereo not drawn) ?
PostGolgi yeast: 1.8; Candida biofilm: 1.0; Ecoli WT expand: -1.0; PostGolgi ctrl: -3.7; PTK2B oligo ant: -1.92; Ecoli tolC: 17.2

What do the screens show for `O=C(c1ccc(Cl)cc1)N1CCC(O)(CSc2ccc(Cl)cc2Cl)CC1`?
PostGolgi yeast: 14.9; Ecoli WT expand: -7.0; PostGolgi ctrl: 93.5*; PTK2B oligo ant: -1.94

What do the screens show for `Cc1cc(C)nc(Sc2c(C)n[nH]c2C)n1`?
PostGolgi yeast: 7.5; Candida biofilm: 9.8; Ecoli WT expand: -4.0; PostGolgi ctrl: 2.7; PTK2B oligo ant: 2.56; Ecoli tolC: -18.4

Results for CCCCc1nnc(NC(=O)C(C)Sc2nc(N)cc(=O)[nH]2)s1 (stereo not drawn) ?
PostGolgi yeast: -3.8; Candida biofilm: 5.5; Ecoli WT expand: 11.0; PostGolgi ctrl: 3.6; PTK2B oligo ant: 0.2

How did Cc1nc2sc(C(c3cccs3)N3CCN(C(=O)c4ccco4)CC3)c(O)n2n1 (stereo not drawn) do in these assays?
PostGolgi yeast: 2.4; Candida biofilm: 15.4; Ecoli WT expand: -1.0; PostGolgi ctrl: -0.3; Ecoli tolC: -16.8

Results for Cc1cc(-c2nnc3n2N=C(C(C)(C)C)CS3)n[nH]1 ?
PostGolgi yeast: -0.9; Candida biofilm: 8.4; Ecoli WT expand: 8.0; PostGolgi ctrl: 34.0*; PTK2B oligo ant: 0.22; Ecoli tolC: 7.2

How did CCOc1ccc(C(=O)Nc2ccccc2N2CCOCC2)cc1 do in these assays?
PostGolgi yeast: -5.2; Candida biofilm: 4.8; Ecoli WT expand: 1.0; PostGolgi ctrl: 33.0*; PTK2B oligo ant: -1.42

What do the screens show for `COc1ccc(-c2nnc(CSc3nc4ccccc4c(=O)n3C)o2)cc1OC`?
PostGolgi yeast: 31.7*; Candida biofilm: 6.4; Ecoli WT expand: 3.0; PostGolgi ctrl: 0.3; PTK2B oligo ant: 0.13; Ecoli tolC: 22.1

How did CCOc1ccc(Cl)cc1S(=O)(=O)N1CCN(c2ccc(F)cc2)CC1 do in these assays?
PostGolgi yeast: 0.3; Candida biofilm: 7.4; Ecoli WT expand: -18.0; PostGolgi ctrl: 33.1*; PTK2B oligo ant: -2.68; Ecoli tolC: 39.5

How did NCCc1nnc(SCc2c(F)cccc2Cl)o1 do in these assays?
PostGolgi yeast: -3.4; Candida biofilm: 4.6; Ecoli WT expand: 17.0; PostGolgi ctrl: -0.8; PTK2B oligo ant: 0.01; Ecoli tolC: -5.3

How did O=C(CN1CCN(c2ccccc2)CC1)Nc1ccc(OCc2ccccc2)cc1 do in these assays?
PostGolgi yeast: 1.6; Candida biofilm: -1.4; Ecoli WT expand: -8.0; PostGolgi ctrl: 47.7*; PTK2B oligo ant: 0.36

What do the screens show for `COc1ccc(Cl)cc1NC(=O)C(C)Sc1nncn1C` (stereo not drawn)?
PostGolgi yeast: -3.6; Candida biofilm: 8.2; Ecoli WT expand: 3.0; PostGolgi ctrl: 10.7; PTK2B oligo ant: -0.29

Results for CCCCN(C)C(=O)c1cc2cc3ccc(OC)cc3nc2s1 ?
PostGolgi yeast: -4.6; Candida biofilm: -5.7; Ecoli WT expand: 1.0; PostGolgi ctrl: 29.4; PTK2B oligo ant: -1.03

How did Fc1ccc2[nH]c3c(N4CCN(c5ccccc5)CC4)ncnc3c2c1 do in these assays?
PostGolgi yeast: 76.3*; Candida biofilm: 1.8; Ecoli WT expand: -5.0; PostGolgi ctrl: 79.5*; PTK2B oligo ant: -3.37*; Ecoli tolC: 9.1

How did CC(=O)Oc1ccc2ccccc2c1C(NC(=O)Cc1ccccc1)c1ccc(Cl)cc1 (stereo not drawn) do in these assays?
PostGolgi yeast: 10.5; Ecoli WT expand: -9.0; PostGolgi ctrl: 18.5; PTK2B oligo ant: -4.03*

What do the screens show for `CCN(CC)CCN1C(=O)C(O)=C(C(C)=O)C1c1ccccc1` (stereo not drawn)?
Candida biofilm: -3.0; Ecoli tolC: -3.8

How did COc1cc(S(=O)(=O)NC2CCCCC2C)ccc1Cl (stereo not drawn) do in these assays?
PostGolgi yeast: -2.9; Candida biofilm: -2.5; Ecoli WT expand: 7.0; PostGolgi ctrl: 48.7*; PTK2B oligo ant: -1.15; Ecoli tolC: 51.3

What do the screens show for `Cn1c(C(=O)N2CCN(c3ccc(F)cc3)CC2)cc2c(=O)n(C)c3ccccc3c21`?
Candida biofilm: 7.7; Ecoli tolC: 6.1

How did Cc1nn(-c2ccccc2)c2c1C(c1ccc(O)c(O)c1)N1C(=N2)C(Nc2ccccc2)=Nc2ccccc21 (stereo not drawn) do in these assays?
PostGolgi yeast: -4.5; Candida biofilm: 8.0; Ecoli WT expand: -10.0; PostGolgi ctrl: 51.1*; PTK2B oligo ant: -0.2

How did Cc1nn(C)c(C)c1CNC(=O)c1cnn2c1NC(c1ccccc1)CC2C(F)(F)F (stereo not drawn) do in these assays?
PostGolgi yeast: 1.6; Candida biofilm: 5.4; Ecoli WT expand: -1.0; PostGolgi ctrl: 12.7; PTK2B oligo ant: -1.05; Ecoli tolC: 1.0

Results for CS(=O)(=O)N1CCN(C(=O)c2ccncc2)CC1 ?
PostGolgi yeast: -7.0; Candida biofilm: 7.3; Ecoli WT expand: -5.0; PostGolgi ctrl: 4.9; PTK2B oligo ant: 0.92; Ecoli tolC: -23.3

How did CCOC(=O)c1c(NC(=O)CN(CC)CC)sc2c1CCC2 do in these assays?
PostGolgi yeast: -7.8; Ecoli WT expand: 4.0; PostGolgi ctrl: 15.4; PTK2B oligo ant: -1.12; Ecoli tolC: 100.0*

What do the screens show for `CN(c1ccccc1)c1nc(-n2ccnc2)nc(-n2ccnc2)n1`?
PostGolgi yeast: 48.3*; Candida biofilm: 4.9; Ecoli WT expand: 8.0; PostGolgi ctrl: 55.2*; PTK2B oligo ant: -0.01; Ecoli tolC: 22.5

Results for O=C(O)c1ccccc1C(=O)Nc1ccccc1 ?
PostGolgi yeast: -0.9; Candida biofilm: 2.7; Ecoli WT expand: -1.0; PostGolgi ctrl: 40.4*; PTK2B oligo ant: 1.13; Ecoli tolC: -8.2

Results for COCCn1c(SCCCC(=O)c2ccc(Br)cc2)nnc1-c1ccncc1 ?
PostGolgi yeast: -10.2; Candida biofilm: 3.5; Ecoli WT expand: 1.0; PostGolgi ctrl: 36.4*; PTK2B oligo ant: 0.82

Results for O=C1CC(N2CCN(c3ccc(Cl)c(Cl)c3)CC2)C(=O)N1 (stereo not drawn) ?
PostGolgi yeast: 52.3*; Candida biofilm: -3.6; Ecoli WT expand: 4.0; PostGolgi ctrl: -4.6; PTK2B oligo ant: 0.5; Ecoli tolC: -1.5

How did CCOC(=O)Cn1cc(C(=O)OC)c2ccccc21 do in these assays?
PostGolgi yeast: -6.0; Candida biofilm: 7.2; Ecoli WT expand: 4.0; PostGolgi ctrl: 7.0; PTK2B oligo ant: -0.26; Ecoli tolC: 0.0

Results for COc1ccccc1OCCn1c(CO)nc2ccccc21 ?
PostGolgi yeast: -15.4; Candida biofilm: -2.6; Ecoli WT expand: 1.0; PostGolgi ctrl: 4.1; PTK2B oligo ant: 1.48; Ecoli tolC: -10.6

What do the screens show for `O=C(Nc1ccc2nsnc2c1)c1cccs1`?
PostGolgi yeast: -3.1; Candida biofilm: -1.3; Ecoli WT expand: 14.0; PostGolgi ctrl: 40.0*; PTK2B oligo ant: -0.75; Ecoli tolC: 28.9

How did Cc1cccc(C)c1OCC(O)Cn1nnc2ccccc21 (stereo not drawn) do in these assays?
PostGolgi yeast: -13.2; Candida biofilm: 7.3; Ecoli WT expand: -3.0; PostGolgi ctrl: 8.8; PTK2B oligo ant: -0.92

How did COc1ccccc1C(=O)NCC(=O)OC(C)C(=O)NC(=O)NC1CCCCC1 (stereo not drawn) do in these assays?
PostGolgi yeast: 10.6; Ecoli WT expand: 5.0; PostGolgi ctrl: 8.3; PTK2B oligo ant: 0.09
